The values that follow come from publication PMC6028884 (Clinical Pharmacokinetics, 2017).

The conditions of series [1]: cited from earlier work.
The nature of series [2]: Population pharmacokinetic analysis. Type of series: in vivo, human.
For series [3] the following is noted: strong CYP3A inhibitor ketoconazole; cited from earlier work.
A further series relates to plasma protein. The following applies: cited from earlier work.
For series [4] the following is noted: cited from earlier work. This is another data set of the same source.
The test system of the next series is rheumatoid arthritis. The following applies: phase IIb studies, 12 weeks; cited from earlier work.
In a further series the test system is cytochrome P450 (CYP) 3A. The following applies: in vitro; cited from earlier work.
The conditions of series [5]: immediate-release formulation, compared with fasting conditions; cited from earlier work.
The format of series [6] is in vivo, human. In a few lines:
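Used a two-compartment population PK model with first-order absorption and elimination, fitted by nonlinear mixed-effects modelling. Data were LC-MS plasma concentrations from healthy subjects and RA patients given 1–48 mg immediate-release oral doses. Simulations ran 200 replicates using demographics of RA patients from two phase IIb trials.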

The subject of the next series is CYP2D6. To be noted: in vitro; cited from earlier work.
The mark [7] stands for this setting: Population analysis, point estimate (%RSE), final model.
Setting [8] is: matched on sex and creatinine clearance.
The mark [9] stands for this setting: steady state, matching on other covariates.

Entries after “also recorded” stand apart in the source; their conditions may differ.

`O=C(Nc1nc2cccc(-c3ccc(CN4CCS(=O)(=O)CC4)cc3)n2n1)C1CC1` [filgotinib]: in [1], the “oral clearance in subjects with RA compared with healthy subjects” value is given as “lower”.
As to `C[C@@H]1CCN(C(=O)CC#N)C[C@@H]1N(C)c1ncnc2[nH]ccc12` [tofacitinib], the “oral clearance in subjects with RA compared with healthy subjects” value in series [1] is on record as “lower”.
What is called CL/F is clearance divided by bioavailability, as obtained after extravascular dosing. For `CC[C@@H]1CN(C(=O)NCC(F)(F)F)C[C@@H]1c1cnc2cnc3[nH]ccc3n12` [upadacitinib, Upadacitinib], the “linearity of pharmacokinetics with respect to dose” value in series [2] (1-48 mg immediate-release doses) was “dose-proportional; also recorded: did not deviate significantly from linearity; also recorded: did not significantly deviate from linearity”. In series [2] (Bootstrap analysis, mean), the ALAG1 was found to be 0.48 h, the “Additive residual error SD” value is 0.17 ng/mL, the “Exponent for the effect of body weight on Vc/F (θ5)” value (“Exponent for the effect” below) is given as 0.50 and the Ka was found to be 20.1 h⁻¹. In addition, in [2] (Bootstrap analysis, mean), the “Proportional residual error SD” value is reported as 31%, the Q/F came out at 3.24 L/h, the “Ratio of CL/F in RA patients compared with healthy subjects (θ1)” value (shortened to “Ratio of CL/F in RA patients”) turned out to be 0.76 and the “Ratio of CL/F in females compared with males (θ2)” value (from here on “Ratio of CL/F in females”) stood at 0.86. Besides, in series [2] (Bootstrap analysis, mean), the “Ratio of Vc/F in females compared with males (θ4)” value (shortened to “Ratio of Vc/F in females”) was determined as 0.75, the Vc/F is recorded as 145 L, the Vp/F is recorded as 65.4 L and the “ωIOV2 on ALAG1 (phase II study visits only)” value (“ωIOV2 on ALAG1” below) worked out at 0.079. In addition, the CL/F in [2] (Bootstrap analysis, mean (188 successful runs out of 200)) was found to be 39.8 L/h. In series [2] (Bootstrap analysis, median), the ALAG1 worked out at 0.48 h, the “Additive residual error SD” value stood at 0.17 ng/mL, the “Exponent for the effect” value was 0.50 and the Ka turned out to be 12.2 h⁻¹. In addition, in series [2] (Bootstrap analysis, median), the “Proportional residual error SD” value is 31%, the Q/F worked out at 3.23 L/h, the “Ratio of CL/F in RA patients” value was determined as 0.76 and the “Ratio of CL/F in females” value was 0.86. Also, in series [2] (Bootstrap analysis, median), the “Ratio of Vc/F in females” value amounted to 0.75, the Vc/F turned out to be 145 L, the Vp/F is on record as 64.6 L and the “ωIOV2 on ALAG1” value is on record as 0.079. This compound also showed a CL/F in [2] (Bootstrap analysis, median (188 successful runs out of 200)) of 39.8 L/h. For the same compound, in [2] (setting [7]), the ALAG1 is given as 0.48 (0.017) h, the “Additive residual error SD” value is listed as 0.18 (13) ng/mL, the “Proportional residual error SD” value was 31 (13) % and the Q/F was 3.23 (2.5) L/h. Moreover, in series [2] (setting [7]), the “Ratio of CL/F in RA patients” value is 0.76 (2.9), the “Ratio of CL/F in females” value was 0.86 (2.8), the “Ratio of Vc/F in females” value was 0.75 (1.6) and the Vp/F is given as 64.3 (1.1) L. Also, the “ωIOV2 on ALAG1” value in series [2] (setting [7]) is reported as 0.08 (1.5). In addition, in [2] (Population analysis, point estimate (%RSE), final model, (BW/74 kg)^θ5), the “Exponent for the effect” value is on record as 0.50 (15.8). The Vc/F in series [2] (Population analysis, point estimate (%RSE), final model, reference male, 74 kg) was 146 (2.2) L. The Ka in series [2] (Population analysis, point estimate, final model) is 12.3 h⁻¹. In series [2] (in vivo), the “correlation of clearance with body weight” value is given as “not correlated” and the “lower CL/F in females compared with males” value is on record as 14%. Also, the “effect of CYP2D6 phenotype on upadacitinib clearance” value in series [2] (phenotype determined from pharmacogenetic analysis) was “not correlated; also recorded: not a statistically significant covariate”. For the same compound, in series [2] (typical healthy male), the “absorption lag time (ALAG1), estimate (95% CI)” value is on record as 0.48 (0.47–0.49) h and the “mean absorption time (calculated as 1/Ka), estimate (95% CI)” value is 0.08 (0.04–0.12) h. The “oral clearance (CL/F), population estimate (95% bootstrap CI)” value in series [2] (typical healthy male, body weight 74 kg, creatinine clearance […]) is 39.7 (37.8–41.5) L/h. Also, in series [3], the “increase of upadacitinib exposures by ketoconazole” value is given as “approximately 75%”. For the same compound, in the series on plasma protein, the plasma protein binding is listed as less than 50%. Also, the “upadacitinib dose eliminated unchanged in urine” value in [4] is “Approximately 20%”. The accumulation in plasma entry in series [4] (multiple twice-daily dosing) is listed as “no accumulation”. Besides, the “dose proportionality of exposures” value in series [4] (over the evaluated dose range) is “approximately dose proportional”. In addition, in series [4] (phase I studies, immediate-release capsules), the functional half-life entry was “approximately 4 h”. In series [4] (single doses up to 48 mg and multiple twice-daily doses up to 24 mg, immediate-release capsules), the tolerability result is given as “well-tolerated”. Besides, the safety profile entry in the series with rheumatoid arthritis is “acceptable safety profile”. In the series on cytochrome P450 (CYP) 3A, the “substrate status for CYP3A” value is “non-sensitive substrate”. Further, in [5], the “decrease of Cmax by food” value is given as “approximately 20%” and the “delay of time to Cmax (Tmax) by food” value is recorded as “approximately 2 h”. In addition, in [6] (setting [8]), the “AUC, body weight < 60 kg or > 100 kg compared with 60-100 kg” value is listed as “same”; the “higher Cmax, body weight < 60 kg compared with 60-100 kg” value was “approximately 10%”; the “lower Cmax, body weight > 100 kg compared with 60-100 kg” value is “approximately 10%”. In addition, in series [6] (steady state), the “higher Cmax in females compared with males” value was determined as 26%. For the same compound, in series [6] (setting [9]), the “higher upadacitinib AUC in females relative to males” value came to 16% and the “higher upadacitinib AUC in subjects with RA relative to healthy volunteers” value stood at 32%. Moreover, the “contribution of CYP2D6 to metabolism” value in the series with CYP2D6 is listed as “potentially minor metabolic contribution; also recorded: minor contributor”.
